Experimental data published in ChEMBL document CHEMBL4715836, “Synthesis and characterization of quinoline-carbaldehyde derivatives as novel inhibitors for leishmanial methionine aminopeptidase 1” (Eur J Med Chem, 2020).
The source made the active and inactive calls. The calls are words filed in the database; no cut-off is given here.

Columns and labels:
[1] = Inhibition of Leishmania donovani MetAP1 expressed in Escherichia coli BL21 (DE3) using L-methionine-4-methyl-coumary1-7-amide as substrate preincubated for 30 mins followed by substrate addition and measured at 1 min interval for 30 mins by spectrofluorometric method
Method in brief: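 His-tagged LdMetAP1 from pET28a, purified by Ni-NTA and gel filtration. Enzyme preincubated 30 min in metal-supplemented assay buffer with compound. L-Met-AMC added at 125 µM and fluorescence recorded. Percent inhibition taken as the net fluorescence decrease against control reactions; IC50 from a range of compound concentrations.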

Leishmania donovani [2] = assay: Binding affinity to Leishmania donovani MetAP1 expressed in Escherichia coli BL21 (DE3) assessed as intrinsic fluorescence quenching of tryptophan residues measured after 30 mins by fluorescence spectroscopic method
Method in brief: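 LdMetAP1 at 1 µM final in 20 mM Tris-HCl pH 7.5, 50 mM NaCl, incubated with compounds for 30 min at 25°C. Tryptophan fluorescence read at excitation ~295 nm, emission ~300-400 nm. F0/F1 plotted against compound concentration. KSV from linear regression; binding parameters from modified Stern-Volmer plots.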

[3] = Binding affinity to Leishmania donovani MetAP1 expressed in Escherichia coli BL21 (DE3) by surface plasmon resonance analysis
Method in brief: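 Recombinant LdMetAP1 amine-coupled to a CM-5 dextran chip. Running and injection buffer was 1X PBS pH 7.4 with 0.05% P-20. Compounds in 2% DMSO injected over the chip at a range of concentrations to record response units. After solvent correction, kinetics fitted to a 1:1 Langmuir binding model.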

[4] = Cytotoxicity against mouse embryonic fibroblasts measured after 48 hrs by MTT assay; conditions: Fibroblast
Method in brief: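 Mouse embryonic fibroblasts exposed to compounds at 0, 50, 100 and 200 µM for 48 h. MTT solution (5 mg/ml) then added for 4 h at 37°C. Formazan dissolved in DMSO and absorbance read at 570 nm.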

Leishmania donovani [5] = assay: Uncompetitive inhibition of Leishmania donovani MetAP1 expressed in Escherichia coli BL21 (DE3) at 1 to 10 uM using varying levels of L-methionine-4-methyl-coumary1-7-amide as substrate preincubated for 30 mins followed by substrate addition and measured for 30 mins by Lineweaver-burk plot analysis; conditions: dose 1-10 µM, time 60.0 min
Leishmania donovani [6] = assay: Competitive inhibition of Leishmania donovani MetAP1 expressed in Escherichia coli BL21 (DE3) at 1 to 10 uM using varying levels of L-methionine-4-methyl-coumary1-7-amide as substrate preincubated for 30 mins followed by substrate addition and measured for 30 mins by Lineweaver-burk plot analysis; conditions: dose 1-10 µM, time 60.0 min

| SMILES | IC50 [1] [µM] | also measured |
| --- | --- | --- |
| O=C1CSC(c2ccc3cccc(O)c3n2)N1c1cccc(Br)c1 (stereo unspecified) | 46.1 |  |
| CC(C)c1ccc(N2C(=O)CSC2c2ccc3cccc(O)c3n2)cc1 (stereo unspecified) | 37.4 |  |
| O=C1CSC(c2ccc3cccc(O)c3n2)N1c1ccc(Br)cc1 (stereo unspecified) | 36.8 |  |
| O=C1CSC(c2ccc3cccc(O)c3n2)N1c1ccc(C(F)(F)F)cc1 (stereo unspecified) | 54.1 |  |
| O=C1CSC(c2ccc3cccc(O)c3n2)N1c1cccc(OC(F)(F)F)c1 (stereo unspecified) | 46.4 |  |
| O=C1CSC(c2ccc3cccc(O)c3n2)N1c1ccc(Oc2ccccc2)cc1 (stereo unspecified) | 43.8 |  |
| COc1ccc(N2C(=O)CSC2c2ccc3cccc(O)c3n2)cc1 (stereo unspecified) | 62.5 |  |
| O=C1CSC(c2ccc3cccc(O)c3n2)N1c1ccc(I)cc1 (stereo unspecified) | 252 |  |
| O=C1CSC(c2ccc3cccc(O)c3n2)N1c1ccc(F)cc1 (stereo unspecified) | 45.5 |  |
| COc1cccc(N2C(=O)CSC2c2ccc3cccc(O)c3n2)c1 (stereo unspecified) | 39.7 |  |
| O=C1CSC(c2ccc3cccc(O)c3n2)N1c1ccccc1 (stereo unspecified) | 79.9 |  |

The next molecules have a lower IC50 [1] than those just listed; values first:

| IC50 [1] [µM] | SMILES | also measured |
| --- | --- | --- |
| 27.9 | Cc1cccc(N2C(=O)CSC2c2ccc3cccc(O)c3n2)c1 (stereo unspecified) |  |
| 26.4 | COc1ccc(N2C(=O)CSC2c2ccc3cccc(O)c3n2)cc1OC (stereo unspecified) |  |
| 18.4 | COc1cc(OC)cc(N2C(=O)CSC2c2ccc3cccc(O)c3n2)c1 (stereo unspecified) |  |
| 18.4 | COc1ccccc1N1C(=O)CSC1c1ccc2cccc(O)c2n1 (stereo unspecified) |  |
| 12.9 | COc1cc(N2C(=O)CSC2c2ccc3cccc(O)c3n2)cc(OC)c1OC (stereo unspecified) |  |
| 11.7 | N#Cc1cccc(N2C(=O)CSC2c2ccc3cccc(O)c3n2)c1 (stereo unspecified) | Activity (Leishmania donovani [2]): Dose-dependent effect; Kd [3]: 0.0154 µM; IC50 [4]: > 250 µM; inhibition (Leishmania donovani [6]): Active |
| 8.8 | O=C1CSC(c2ccc3cccc(O)c3n2)N1c1cccc(F)c1 (stereo unspecified) | Activity (Leishmania donovani [2]): Dose-dependent effect; Kd [3]: 0.000161 µM; IC50 [4]: 120 µM; inhibition (Leishmania donovani [5]): Active |
| 1.31 | Cc1ccc(N2C(=O)CSC2c2ccc3cccc(O)c3n2)cc1 (stereo unspecified) | Activity (Leishmania donovani [2]): Dose-dependent effect; Kd [3]: 0.0215 µM; IC50 [4]: > 200 µM; inhibition (Leishmania donovani [6]): Active |
| 1.1 | O=C1CSC(c2ccc3cccc(O)c3n2)N1c1ccc(Cl)cc1 (stereo unspecified) | Activity (Leishmania donovani [2]): Dose-dependent effect; Kd [3]: 0.015 µM; IC50 [4]: > 200 µM; inhibition (Leishmania donovani [6]): Active |
